Screens deposited in PubChem by several laboratories.
Sampled rows, rich in hits. Any-hit rate of the full collection: about 3.7%.
XBP1 UPR activ – activators of adaptive arm of unfolded protein response (XBP1); 330,000 compounds, 0.33% hits; activation, % at 20 µM; AID 463104; CHO-XBP1 luciferase reporter, IRE1-XBP1 UPR activation, luminescence; percent of tunicamycin response, DMSO as zero;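 active means versus positive control, 20 µM dose yields 30% or more activation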;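 further: 100% = tunicamycin at 10 µg/mL and 0% = DMSO only wells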
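Assay system: CHO-XBP1 luciferase reporter cells; Schedule: 6 h treatment, 37 °C; Detection: glow luminescence from Steady-Glo reagent; Benchmarks: high control tunicamycin 10 µg/mL final, low control DMSO vehicle only.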
Dynein cargo inh – blocks dynein driven cargo transport along microtubules. 3617.4 mouse cells, GR-EGFP nuclear translocation imaging; test concentration mostly 20 µM; stimulated with dexamethasone, 1 µM; stronger effect = lower value. z-score, hits read low. 220,000 compounds, 0.47% hits. AID 1381;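 active means plate z-score of nuclear minus cytoplasmic receptor signal below a set negative limit, without overly bright fluorescence or cell loss, cut at about -3.5 in these data, passing the limit was not always enough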;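 further: z-score of nuclear minus cytoplasmic ring GR-EGFP intensity difference per well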
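Medium: Induction medium lacking tetracycline, stripped serum | Probe or stimulus: 1.0 µM final dexamethasone stimulus | Schedule: 48 h induction, then 1 h compound, then 30 min agonist, 37 °C | Signal: Automated 10x imaging of fixed Hoechst-stained cells | Evaluation: Per-cell GR-EGFP intensity, nucleus versus surrounding cytoplasmic ring, well-averaged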
MDM2 E3 inh – Mdm2 E3 ligase (human) inhibition | signal enhancement, % at 5 µM | cell-based MDM2 ubiquitination luciferase reporter, 2 h; 0 = plate control, 100 = twice control, blank-subtracted | AID 1230 | 210,000 compounds, 0.11% hits;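 active means signal enhancement of 30% or more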;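 further: luminescence tracks abundance of the self-degrading MDM2-luciferase fusion protein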
Target sequence (Q00987 whole entry, looked up, the tested form may be a part): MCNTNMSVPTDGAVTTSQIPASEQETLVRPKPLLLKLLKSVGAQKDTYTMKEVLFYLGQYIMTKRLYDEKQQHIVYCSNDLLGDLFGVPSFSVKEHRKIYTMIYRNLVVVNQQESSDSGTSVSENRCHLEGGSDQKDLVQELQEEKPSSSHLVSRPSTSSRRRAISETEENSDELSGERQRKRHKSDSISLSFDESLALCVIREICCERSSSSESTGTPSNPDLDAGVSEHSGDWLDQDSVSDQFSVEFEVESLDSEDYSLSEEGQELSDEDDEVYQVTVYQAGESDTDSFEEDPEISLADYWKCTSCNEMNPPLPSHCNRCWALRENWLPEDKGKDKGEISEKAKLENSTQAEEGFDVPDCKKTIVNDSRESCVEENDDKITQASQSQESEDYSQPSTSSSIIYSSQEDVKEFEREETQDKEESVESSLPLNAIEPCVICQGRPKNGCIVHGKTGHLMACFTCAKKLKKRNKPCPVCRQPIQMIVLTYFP
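System: stable MDM2–luciferase fusion reporter cells / Input: 2000 cells seeded into each well / Schedule: 4 h settle plus 2 h compound, 37 °C / Compound: single-point 5 µM / Buffer or medium: cells held in DMEM / Benchmarks: control and blank well means / Evaluation: percent signal gain over controls, blank-subtracted / Measured by: luciferase luminescence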
Beta2AR agonist – activates human beta-2 adrenergic receptor causing internalization; Am2.2-beta2AR cells, FAP receptor internalization, flow cytometry; response, % (test concentration not listed); 340,000 compounds, 0.43% hits; AID 504454;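 active means response above a set limit, near 3 SD of response in nonfluorescent compounds, cut at about 42% in these data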
UPR CHOP act – apoptotic UPR (CHOP) activation. CHO-CHOP luciferase reporter, luminescence; percent of tunicamycin response over DMSO baseline. activation, % at 10 µM. 330,000 compounds, 0.34% hits;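 active means at 10 µM dose, activation of 40% or more, normalized to positive control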;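 further: 100% = tunicamycin at 10 µg/mL and 0% = DMSO alone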
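System: CHO CHOP reporter cells. Amount: 500 cells per well. Buffer or medium: F12 medium, 10% FBS. Compound dosing: one dose, 10 µM in 0.5% DMSO. Incubation: 6 h compound exposure at 37 °C after overnight seeding. Technique: Steady-Glo luciferase luminescence. Benchmarks: tunicamycin and DMSO controls.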
Mdm2-MdmX inh – human Mdm2/MdmX binding inhibition | O15151+Q00987 | inhibition, % at 8 µM | 330,000 compounds, 3% hits | SaOS-2 split-luciferase Mdm2/MdmX complementation, luminescence | AID 485346;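 active means inhibition of at least 50% at 8 µM in the primary screen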
Mdm2 MdmX conf – confirmation of human Mdm2/MdmX interaction inhibitors. shares compounds with Mdm2-MdmX inh. Mdm2-MdmX binding, luminescent assay. inhibition, % at 8 µM. 10,000 compounds, 55% hits. AID 489028; in the data active means inhibition above about 40%
FLuc counter – counter-screen for Mdm2/MdmX inhibitors: full-length luciferase. inhibition, % at 8 µM. shares compounds with Mdm2-MdmX inh. SaOS-2 full-length luciferase counterscreen, luminescence. 6,200 compounds, 77% hits;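 active means mean inhibition at 8 µM reaching about 37%, which flags the compound as non-specific, limit read from the data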;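 further: p53-null SaOS-2 cells with luciferase driven by a doxycycline-inducible promoter; compound on cells about two nights before reading with doxycycline added after day one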
The depositor's hits bear a star; i = inactive; nt = not tested or not shown.

SMILES	XBP1 UPR activ	Dynein cargo inh	MDM2 E3 inh	Beta2AR agonist	UPR CHOP act	Mdm2-MdmX inh	Mdm2 MdmX conf	FLuc counter
COc1ccc(C(=O)NCC(=O)Nc2ccc(-c3ccccc3)cc2)cc1	0	nt	nt	-4	0	51*	68*	62*
CNC(=O)COc1ccc(-c2nn(C)c(=O)c3ccccc23)cc1	2	0.057	-11	0	0	28	nt	nt
Cc1ccc(/C=N/N2C(=S)SC(C)(C)C2N(O)C(=O)Nc2ccc([N+](=O)[O-])cc2)cc1 (stereo unspecified)	6	-0.6	-25	35	3	67*	25	nt
O=C(O)CSc1ncnc2scc(-c3ccccc3)c12	-1	0.83	-2	6	1	4	nt	nt
CC(C)Cn1c(=S)[nH]c2cc(Cl)ccc21	-2	0.34	0	3	-1	6	nt	nt
CC[C@@]12C(=O)N(c3ccc(OC)cc3)C(=O)N1[C@H](c1cccc(C)c1)[C@@H]1C(=O)N(Cc3ccccc3)C(=O)[C@@H]12	-1	nt	nt	-1	0	20	nt	nt
Cc1cc[n+](CC(=O)c2ccc3c(c2)OCCO3)cc1	2	0.68	-12	-2	3	18	nt	nt
CC(=O)NCc1ccc(C(=O)O)cc1	-2	-0.064	nt	5	1	10	nt	nt
O=C(O)Cn1c(-c2ccccc2)cc2ccccc21	-4	nt	nt	-3	0	14	nt	nt
CCCC(=O)N/C(N)=N/c1nc(C)c2cc(C)ccc2n1	1	-0.91	-12	-8	4	31	nt	nt
Cc1cc(C)n(-c2nc3nonc3nc2Nc2cccc(C)c2C)n1	6	-0.62	5	-5	2	51*	20	nt
CCc1ccc2[nH]c3nc(SCc4nnc(-c5ccccc5)o4)nnc3c2c1	3	-0.73	nt	-2	-2	56*	-6	nt
CCN(C(=O)c1cc2c(=O)[nH]c3ccc(C)cc3c2s1)c1ccccc1C	7	0.15	-1	2	13	57*	-9	nt
CC(C)NC(=O)CC(=O)NN=C1CCCCC1	-2	-0.74	-4	-4	-1	8	nt	nt
COc1ccc2c(c1OC)C(=O)N1c3ccccc3SC21 (stereo unspecified)	4	0.87	-15	-18	10	-134	nt	nt
O=C(NC(NC(=S)Nc1ccc(Cl)cc1Cl)C(Cl)(Cl)Cl)c1cccc([N+](=O)[O-])c1 (stereo unspecified)	6	-0.15	-2	8	18	98*	94*	22
COc1ccc(S(=O)(=O)N2CCC(N3CCN(c4ccccc4OC)CC3)CC2)cc1	13	0.026	-5	4	0	-35	nt	nt
CCc1ccc(N2CC(C(=O)Nc3ccc4c(c3)OCCO4)CC2=O)cc1 (stereo unspecified)	-6	nt	nt	4	-3	39	nt	nt
C[N+]1(CC(O)COCC2COc3ccccc3O2)CCOCC1 (stereo unspecified)	3	0.69	1	0	-1	3	nt	nt
COc1ccc(OC)c(N(CC(=O)NCC2CCCO2)S(=O)(=O)c2ccccc2)c1 (stereo unspecified)	-4	nt	nt	5	1	8	nt	nt
CN(C)C(=O)c1ccc(-c2cc(C(F)(F)F)n(C)n2)s1	2	0.086	-19	-2	2	-5	nt	nt
CCc1nc2c(c(=O)c3ccccc3n2C)c(=O)n1CCc1ccc(OC)cc1	-1	1.1	-10	nt	2	88*	66*	123*
CCn1c(SCC(=O)Nc2sccc2C(N)=O)nnc1C1CC1	-1	nt	nt	3	2	-17	nt	nt
CC(C)(C)c1ccc(S(=O)(=O)N2CCN(C(=O)C3=COCCO3)CC2)cc1	-3	nt	nt	-10	-1	16	nt	nt
C=CCNc1nc(NCc2ccccc2)c(C#N)c2c1CN(C)CC2	9	-0.39	-13	-22	-1	74*	52*	61*
SMILES	XBP1 UPR activ	Dynein cargo inh	MDM2 E3 inh	Beta2AR agonist	UPR CHOP act	Mdm2-MdmX inh	Mdm2 MdmX conf	FLuc counter
Clc1ccc(-n2nnnc2-c2cnc3ccc(Cl)cc3c2-c2ccccc2)cc1	5	0.65	-6	2	1	61*	38	nt
Cc1cc2nc(/N=C(\N)NC(=O)C(C)C)nc(C)c2cc1C	-1	-1.1	-13	-11	2	56*	38	84*
CCN(CC)c1ccc(C2C3CCCCC3(O)CCN2CC(=O)N2CCCCC2)cc1 (stereo unspecified)	4	-0.11	-21	5	-2	19	nt	nt
CC1CCC(C(C)C)C(OC(=O)Cn2c(-c3ccc(F)cc3)[n+](C)c3ccccc32)C1 (stereo unspecified)	4	-0.22	-15	2	1	89*	93*	57*
CCCC[C@@H](CNC)NC[C@H](Cc1ccc(O)cc1)NCCc1ccc(OCC)cc1	-1	nt	nt	3	1	98*	52*	74*
Cc1ccc(-c2nc3cccnc3s2)cc1NC(=O)C1c2ccccc2Oc2ccccc21	2	-0.68	nt	35	5	70*	10	nt
CCCOc1ccc(CNC(=O)C2CCN(C(=O)N3CCOc4ccccc43)CC2)cc1	-2	nt	nt	-12	1	51*	0	nt
CCN1/C(=C/c2ccc3cc(C)ccc3[n+]2CC)Sc2cc(C)c(C)cc21	6	-0.41	-44	i	20	81*	85*	39*
CCCOc1ccc(-c2c(=O)n(OCc3ccc([N+](=O)[O-])cc3)c3ccccc3[n+]2[O-])cc1	10	-0.41	-8	14	1	43	nt	nt
C[C@@]12C(=O)Nc3cc(F)ccc3C(=O)N1[C@H]1c3cc(Br)ccc3OC[C@@H]1[C@@H]2c1ccccc1	2	nt	nt	14	-1	56*	51*	36*
CC(=O)c1cccc(NC(=O)CNC(=O)c2sc3ccccc3c2Cl)c1	-2	nt	nt	7	3	76*	48*	55*
CC(C)(C)C1CCC2(CC1)C(C#N)=C(SCC(=O)Nc1ccccc1)NC(=O)C2C#N (stereo unspecified)	-2	-1.3	-21	9	-3	92*	75*	59*
